Results from ChEMBL document CHEMBL1157935, “Potent and selective fluoroketone inhibitors of group VIA calcium-independent phospholipase A2” (J Med Chem, 2010).

Legend:
[1] = target: T1, 85/88 kDa calcium-independent phospholipase A2 (Homo sapiens) (UniProt O60733); test: Inhibition of human recombinant group 6A iPLA2 expressed in Sf9 insect cells at 0.091 mol fraction after 30 mins by Dole assay
T1 sequence (whole entry): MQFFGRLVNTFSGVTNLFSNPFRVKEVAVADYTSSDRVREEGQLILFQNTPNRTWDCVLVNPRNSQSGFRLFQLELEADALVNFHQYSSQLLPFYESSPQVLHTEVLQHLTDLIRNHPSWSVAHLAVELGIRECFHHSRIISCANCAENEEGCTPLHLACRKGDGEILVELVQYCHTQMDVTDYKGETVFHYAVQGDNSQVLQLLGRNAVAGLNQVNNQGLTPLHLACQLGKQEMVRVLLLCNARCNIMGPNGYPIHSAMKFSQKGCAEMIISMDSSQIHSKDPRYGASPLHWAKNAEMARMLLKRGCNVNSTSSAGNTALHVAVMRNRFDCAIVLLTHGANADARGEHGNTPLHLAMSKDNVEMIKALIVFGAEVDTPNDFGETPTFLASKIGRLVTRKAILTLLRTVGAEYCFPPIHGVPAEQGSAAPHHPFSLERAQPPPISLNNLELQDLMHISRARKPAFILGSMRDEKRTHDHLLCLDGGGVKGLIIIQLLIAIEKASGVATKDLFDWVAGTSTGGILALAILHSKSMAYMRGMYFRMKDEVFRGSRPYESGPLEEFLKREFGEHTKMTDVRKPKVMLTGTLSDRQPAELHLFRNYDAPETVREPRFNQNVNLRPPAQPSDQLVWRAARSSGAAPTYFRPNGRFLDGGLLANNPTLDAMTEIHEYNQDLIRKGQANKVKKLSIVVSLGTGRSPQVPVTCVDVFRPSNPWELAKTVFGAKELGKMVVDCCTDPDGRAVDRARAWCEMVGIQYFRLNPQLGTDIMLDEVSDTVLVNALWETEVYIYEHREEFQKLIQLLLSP
How it was run: (§1)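 Screen at 0.091 mole fraction (mean, SE, n = 3). XI(50), the inhibitor mole fraction giving 50% inhibition, fitted sigmoidally from typically 7 levels between 0.00091 and 0.091.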

[2] = target: T2, Cytosolic phospholipase A2 (Homo sapiens) (UniProt P47712); test: Inhibition of human group […] cPLA2 at 0.091 mol fraction after 30 mins by Dole assay
T2 sequence (whole entry): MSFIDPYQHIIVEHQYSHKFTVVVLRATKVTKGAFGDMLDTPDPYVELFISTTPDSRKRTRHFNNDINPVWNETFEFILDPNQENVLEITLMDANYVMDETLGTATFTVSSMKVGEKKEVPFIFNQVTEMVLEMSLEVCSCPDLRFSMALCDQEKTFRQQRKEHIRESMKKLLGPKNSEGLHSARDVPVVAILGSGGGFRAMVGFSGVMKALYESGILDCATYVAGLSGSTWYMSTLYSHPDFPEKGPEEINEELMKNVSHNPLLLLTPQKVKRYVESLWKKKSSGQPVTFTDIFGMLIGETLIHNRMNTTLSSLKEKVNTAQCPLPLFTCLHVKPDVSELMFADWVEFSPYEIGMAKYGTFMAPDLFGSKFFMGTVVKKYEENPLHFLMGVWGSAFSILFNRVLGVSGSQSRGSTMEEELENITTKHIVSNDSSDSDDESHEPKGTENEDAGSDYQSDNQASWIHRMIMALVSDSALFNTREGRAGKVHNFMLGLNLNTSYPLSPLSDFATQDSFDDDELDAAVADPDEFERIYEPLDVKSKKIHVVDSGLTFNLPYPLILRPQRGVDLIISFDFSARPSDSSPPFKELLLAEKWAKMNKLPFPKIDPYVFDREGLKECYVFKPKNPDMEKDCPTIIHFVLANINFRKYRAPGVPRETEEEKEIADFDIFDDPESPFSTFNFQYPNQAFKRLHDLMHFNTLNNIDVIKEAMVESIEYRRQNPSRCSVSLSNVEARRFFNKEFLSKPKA
How it was run: (§2)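 Screened at 0.091 mole fraction (mean, SE, n = 3). XI(50) from % inhibition vs inhibitor mole fraction, typically 7 levels 0.00091–0.091, fitted by symmetrical sigmoidal non-linear regression.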

[3] = target: T1, 85/88 kDa calcium-independent phospholipase A2 (Homo sapiens); test: Inhibition of human recombinant group 6A iPLA2 expressed in Sf9 insect cells after 30 mins by Dole assay; how it was run: as §1
[4] = target: T3, Phospholipase A2 group V (Homo sapiens) (UniProt P39877); test: Inhibition of human group 5 sPLA2 at 0.091 mol fraction after 30 mins
T3 sequence (whole entry): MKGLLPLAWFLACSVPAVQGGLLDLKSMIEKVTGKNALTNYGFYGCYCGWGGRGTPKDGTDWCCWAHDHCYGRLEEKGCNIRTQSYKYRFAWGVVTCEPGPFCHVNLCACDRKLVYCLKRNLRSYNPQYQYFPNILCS
How it was run: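 Inhibitor screened at 0.091 mole fraction of the micelle interface. Average percent inhibition reported (standard error, n = 3); 25% or less inhibition taken as none.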

[5] = species on record: Homo sapiens; test: Selectivity ratio for inhibition of human recombinant group 6A iPLA2 over inhibition of human group […] cPLA2
How it was run: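 Ratio derived from XI(50) values for the two enzymes, using the modified Dole assay with 14C-labelled PAPC in Triton X-100 mixed micelles. GVIA iPLA2: 400 μM Triton X-100, 98.3 μM PAPC, 1.7 μM 14C-PAPC, 100 mM HEPES pH 7.5, 2 mM ATP, 4 mM DTT. GIVA cPLA2: 400 μM Triton X-100, 97 μM PAPC, 1.8 μM 14C-PAPC, 3 μM PIP2, 100 mM HEPES pH 7.5, 90 μM CaCl2, 2 mM DTT, 0.1 mg/ml BSA. XI(50) comes from a sigmoidal fit of % inhibition versus log mole fraction (typically 7 points, 0.00091–0.091).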

[6] = species on record: Homo sapiens; test: Selectivity ratio for inhibition of human recombinant group 6A iPLA2 over inhibition of human group 5 sPLA2
[7] = target: T2, Cytosolic phospholipase A2 (Homo sapiens); test: Inhibition of human group […] cPLA2 after 30 mins by Dole assay; how it was run: as §2

Row | inhibition [1] | inhibition [2] | XI50 (mole fraction) [3] | inhibition [4] | XI50 (mole fraction) [7] | Structure (SMILES) | Ratio [5] | Ratio [6]
1 | 99.1% |  | 0.0036 |  |  | O=C(CCCOc1ccccc1)C(F)(F)C(F)(F)F |  | 
2 | 100% | 79.9% | 0.0005 | 36.1% |  | O=C(C(F)CCCc1ccccc1)C(F)(F)C(F)(F)C(F)(F)F (stereo unspecified) | 76 | > 180
3 |  |  | 0.0014 |  |  | O=C(CCCCc1ccccc1)C(F)(F)C(F)(F)F |  | 
4 | 96.4% |  | 0.0066 | 76.9% |  | O=C(/C=C/c1ccccc1)C(F)(F)C(F)(F)F |  | 
5 | 100% | 68.4% | 0.0005 | 39.1% |  | O=C(C(F)CCCc1ccccc1)C(F)(F)C(F)(F)F (stereo unspecified) |  | 
6 | 96% | 59% | 0.0313 |  |  | O=C(/C=C/C=C/c1ccccc1)C(F)(F)C(F)(F)F |  | 
7 | 98.4% |  | 0.003 |  |  | O=C(CCCCCc1ccccc1)C(F)(F)C(F)(F)C(F)(F)F |  | 
8 | 99.4% | 32.6% | 0.0022 | 61.8% |  | O=C(CCCCc1ccccc1)C(F)(F)C(F)(F)C(F)(F)F |  | 

Continued, compound first:

Row | Structure (SMILES) | inhibition [1] | inhibition [2] | XI50 (mole fraction) [3] | inhibition [4] | XI50 (mole fraction) [7] | Ratio [5] | Ratio [6]
9 | O=C(C(F)CCCCc1ccccc1)C(F)(F)F (stereo unspecified) | 98.8% | 66% | 0.0013 |  |  |  | 
10 | O=C(CCCCc1ccc2ccccc2c1)C(F)(F)C(F)(F)F | 99.8% | 77.1% | 0.0006 | 58.4% |  |  | 
11 | O=C(CCCCc1ccc2ccccc2c1)C(F)(F)F | 99.9% | 80.8% | 0.0002 | 36.8% |  | 195 | > 455
12 | O=Cc1ccc(CCCCC(=O)C(F)(F)C(F)(F)F)o1 | 84.4% |  | 0.0262 | 41.9% |  |  | 
13 | CCCCCCCC/C=C\CCCCCCCC(=O)C(F)(F)C(F)(F)C(F)(F)F | 80.6% | 57% | 0.0574 | 33.9% |  |  | 
14 | CCCCCCCCc1ccc(OCCCC(=O)C(F)(F)C(F)(F)F)cc1 | 99.4% | 88.8% | 0.0024 | 63% |  |  | 
15 | CCCCCCOc1ccc(CCCCC(=O)C(F)(F)C(F)(F)F)cc1 | 98.3% | 76.1% | 0.0084 | 71.7% |  |  | 
16 | CCCCCCOc1ccc(CCCCC(=O)C(F)(F)C(F)(F)C(F)(F)F)cc1 | 95.8% | 43.7% | 0.0136 | 76.9% |  |  | 
17 | O=C(CCCCc1ccc2ccccc2c1)C(F)(F)C(F)(F)C(F)(F)F | 99.7% | 55.8% | 0.001 | 46.3% |  |  | 
18 | O=C(C(F)CCCc1ccccc1)C(F)(F)F (stereo unspecified) | 97.6% | 52.1% | 0.0025 |  |  |  | 
19 | CCCCCCCC/C=C\CCCCCCCC(=O)C(F)(F)C(F)(F)F | 95.5% | 41.4% | 0.0192 | 67% |  |  | 
20 | CCCCCCCCc1ccc(OCCCC(=O)C(F)(F)F)cc1 | 99.4% | 91.5% | 0.0029 | 61.4% | 0.022 |  | 
21 | OC(CCCCc1ccccc1)C(F)(F)C(F)(F)F (stereo unspecified) | 94.3% | 44.8% | 0.039 | 67.3% |  |  | 
22 | OC(CCCCc1ccccc1)C(F)(F)C(F)(F)C(F)(F)F (stereo unspecified) | 97% | 82% | 0.0258 | 65.8% |  |  | 
